Experimental data gathered from unrelated publications.
Target: Mitogen-activated protein kinase kinase kinase 11 (MAP3K11, Homo sapiens, UniProt Q16584)

SMILES | observed | mode | method | tested at | endpoint | result
Cn1cc(-c2cccc(N3CCc4c(sc5c4CC(C)(C)C5)C3=O)c2CO)cc(Nc2ccncn2)c1=O | enzyme activity | inhibitor | – | 1 µM | inhibition | -4%
Nc1ncc(-c2nc(N3CCOCC3)nc(N3CCOCC3)n2)c(C(F)F)n1 | binding | – | competition with immobilised ligand | 10 µM | remaining binding | 47%
Cn1cc(-c2cc(F)cc(N3CCn4c(cc5c4CCCC5)C3=O)c2CO)cc(Nc2ccc(N3CCN(C4COC4)CC3)cn2)c1=O | enzyme activity | inhibitor | – | 0.1 µM | inhibition | 0%
Cc1nn(C)cc1-c1nc2c(N3CCN(Cc4ccc(Cl)cc4)CC3)c(Cl)cnc2[nH]1 | binding | – | competition with immobilised ligand | 1 µM | remaining binding | 9.8%
Cn1cncc1[C@](O)(COc1ccc(C#N)cc1-c1ccc(OC(F)(F)F)cc1)c1ccc(C#N)cc1 | cell-free assay | – | competition with immobilised ligand | 1 µM | remaining binding | 86%
CC(C)(C)c1cc(C=C(C#N)C#N)cc(Br)c1O | enzyme activity | inhibitor | – | 0.5 µM | remaining activity | 97.4%
COc1ncccc1-c1cnn2ccc(N3CCN(C(=O)OC(C)C)CC3)nc12 | binding | – | competition with immobilised ligand | 1 µM | remaining binding | 76%
N#CC1(c2ccccn2)CCN(Cc2cc(C(=O)O)c(=O)n3ccccc23)CC1 | cell-free assay | – | competition with immobilised ligand | 1 µM | remaining binding | 100%
O=c1[nH]c2ccccc2n1C1CCN(Cc2ccc(-c3[nH]c4cc5ncnc5cc4nc3-c3ccccc3)cc2)CC1 | cell-free assay | – | – | 0.5 µM | remaining signal | 94.6%
